# Assay outcomes deposited in PubChem by several laboratories.
# A selection: hits, their analogues and other compounds. The true share with any hit is near 2.2%.
# Wee1 degr inh – inhibitors of human Wee1 degradation; P30291; HeLa Luc-Wee1K328M stability, luciferase luminescence; 100% = proteasome inhibitor MG132 effect; reporter increase, % at 5 µM; 1.2% of 220,000 active; AID 1321;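 active = activation above the mean of all tested compounds plus 3 SD, set per screening run, cut at about 8.8% in these data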;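 also: cells exposed to compound for 20 h before luminescence read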
# PKD1 kinase inh – inhibitors of human PKD1 kinase; PKD1 kinase fluorescence polarization assay; inhibition, % (no concentration beside the values); 0.056% of 200,000 active; in the data active = inhibition above about 50%
# Redox H2O2 prof – compounds producing H2O2 with reducing agent – biochemical, NIH compound library profiling, artefact control for MLSCN library redox annotation, primary screen; 0.03% of 200,000 active; DTT-dependent redox cycling H2O2, phenol red/HRP absorbance; 100% = 100 µM peroxide control, 0% = buffer; activation, % at 10 µM;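 active = activation of at least 50% relative to the plate's high and low controls in the primary single-dose screen; inactive = activation below 50%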;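 also: compound incubated with DTT at 0.8 mM final as the reducing agent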
# RBBP9 inh – inhibitors of human serine hydrolase RBBP9. 0.2% of 220,000 active. recombinant RBBP9, FP-Rh probe fluorescence polarization. inhibition, % at 7.94 µM. O75884;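 active = inhibition above the campaign mean of all tested compounds plus 3 SD, cut at about 14% in these data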
#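 Measured by – fluorescence polarization · Test system – RBBP9 protein · Input – 2.5 µM RBBP9 dispensing solution, before mixing · Measure – percent inhibition from mP, scaled between DMSO and no-protein wells · Benchmarks – DMSO-treated enzyme wells and wells lacking RBBP9 · Times – preincubation 30 min plus labeling 45 min at 25 °C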
# p97 ATPase inh – inhibitors of human p97 ATPase. inhibition, % at 8 µM. recombinant p97 ATPase, Kinase-Glo ATP luminescence, 3 h. 0.42% of 220,000 active. P55072; in the data active = inhibition above about 15%
# Arbovirus inh – blocks arbovirus infection. arbovirus infection cell-based antiviral screen. inhibition, % at 10 µM. 0.37% of 200,000 active. AID 1251; in the data active = inhibition above about 30%
# A number is an active result; – = inactive; · = no result given.
SMILES,Wee1 degr inh,PKD1 kinase inh,Redox H2O2 prof,RBBP9 inh,p97 ATPase inh,Arbovirus inh
COc1cc(N/N=C(\C)c2ccc(O)c(C)c2)nc(-c2ccccc2)n1,–,–,–,–,–,–
Cc1nn(Cc2ccccc2)c(C)c1/C=N/NC(=O)c1ccccc1O,–,·,·,–,–,·
COC(=O)c1cnc(N2CCOCC2)nc1C(F)(F)F,10,·,·,–,–,·
CC(=O)N1C(C(=O)O)CSC1c1ccc(C)cc1 (stereo unspecified),·,–,–,·,·,–
O=Cc1ccc(OCc2ccccn2)cc1,–,–,–,–,–,34.1
Cc1c(O)ccc(-c2n[nH]c(C(=O)O)c2-c2nc3ccccc3s2)c1O,10.0,·,·,–,–,·
CCCN1CCN(CCCNC(=O)Cn2nc(-c3ccccc3)ccc2=O)CC1,–,–,–,–,–,–
CCOC(=O)c1cccc(COC(=O)c2cccc(-c3nnc(-c4ccccc4)o3)c2)c1,9.7,–,–,–,–,–
CCOCCCNC(=O)/C(C#N)=C/c1cc(C)c(O)c(C)c1,8.9,–,–,–,–,–
O=C(Nc1ccccc1C(=O)O)c1ccc2ccccc2n1,–,–,–,–,–,42.1
CC(C)CNC(=O)c1ccc(COc2ccc(Cl)cc2Cl)o1,–,–,–,–,–,–
Cc1c(NC(=S)NC(=O)C(C)(C)C)cccc1[N+](=O)[O-],–,–,–,–,–,–
O=c1/c(=C\c2ccc(F)cc2)sc2n1CCCN=2,9.3,–,–,–,–,–
CC(=O)Nc1cccc(C(=O)Nc2ccccc2N2CCOCC2)c1,9.0,–,–,–,–,–
COC(=O)[C@H]1C[C@@H]1[C@H](NC(=O)c1ccccc1)c1ccccc1,–,–,–,–,–,–
O=CN1CCN(C(=O)c2ccccc2Cl)CC1,–,–,–,–,–,–
COc1ccc(-c2ccc(C(c3c(C)[nH][nH]c3=O)c3c(C)[nH][nH]c3=O)o2)c([N+](=O)[O-])c1,–,–,–,–,15.0,–
Oc1ccccc1CNCCCNCc1ccccc1O,–,–,–,–,–,44
C/C(C/C(C)=C1/SC(=S)NC1=O)=C1\SC(=S)NC1=O,–,–,–,–,–,33
O=c1c2c([N+](=O)[O-])cc([N+](=O)[O-])cc2sn1-c1ccc(Br)cc1,–,–,–,16.7,–,–
CC(=O)c1c(C(C)=O)c(C)n(-c2cccc([N+](=O)[O-])c2)c1C,–,–,–,–,–,–
Cc1cc(C)n2nc(C(=O)Nc3cccc(S(=O)(=O)N4CCCC4)c3)nc2n1,–,·,·,–,–,·
C/C(CCc1ccccc1)=N/NC(=O)C(=O)NC(C)c1ccccc1 (stereo unspecified),–,–,–,–,–,–
COC(=O)c1ccc(NC(=S)NC2CC3CCC2C3)cc1 (stereo unspecified),–,–,–,–,–,–
Cc1ccccc1NS(=O)(=O)c1ccc(N2CCCC2=O)cc1,10.4,–,–,–,–,–
SMILES,Wee1 degr inh,PKD1 kinase inh,Redox H2O2 prof,RBBP9 inh,p97 ATPase inh,Arbovirus inh
Cc1nn(CC(O)Cn2c3c(c4ccccc42)CCN(C)C3=O)c(C)c1Br (stereo unspecified),–,–,–,–,–,36.3
O=C(/C=C/c1ccccc1)C1C(=O)c2ccccc2C1=O,10.1,–,–,–,–,–
C/C=C/C(=O)N(CC)c1ccccc1C,–,·,·,–,–,–
O=C1NC(c2ccc3c(c2)OCO3)Nc2ccccc21 (stereo unspecified),11.3,–,–,–,–,–
CCCCn1c(=O)[nH]c(=O)c2c1nc(-c1ccc(C#N)cc1)n2C1CCCC1,–,–,–,–,–,–
C=C(C)CN(CC)C(=O)CSc1nc(O)cc(=O)n1C1CCCC1,–,–,–,–,–,30.1
Cn1c(=O)[nH]c(=O)c2c1nc(N1CCOCC1)n2CCSc1ncccn1,–,–,–,–,–,·
Cc1ccc2c(O)c(C)c(=O)[nH]c2n1,–,–,–,–,–,–
CCCCOc1ccc(C(O)C(CN2CCCCC2)c2ccccc2)cc1 (stereo unspecified),–,–,–,–,–,37
COc1ccc(Br)cc1CN(C)CC(=O)Nc1c(Cl)cccc1Cl,–,–,–,–,–,30.4
